NR2E3 ag-1: inhibitors of NR2E3-RetCOR corepressor binding, primary screen, NR2E3 agonist project, biochemical, TR-FRET, GST-NR2E3, biotin-RetCOR; Photoreceptor-specific nuclear receptor (Homo sapiens), Q9Y5X4; 1536-well; actives 0.12% (n = 320,000); inhibition of corepressor binding, % at 4.78 µM; AID 2300, 2010;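 active = percent inhibition above the cutoff of mean plus 3 SD of all tested compounds, set per screening campaign, cut at about 20% in these data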;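 also: 0% = DMSO wells and 100% = biotin wells as full block of FRET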
Target sequence (Q9Y5X4 whole entry, looked up): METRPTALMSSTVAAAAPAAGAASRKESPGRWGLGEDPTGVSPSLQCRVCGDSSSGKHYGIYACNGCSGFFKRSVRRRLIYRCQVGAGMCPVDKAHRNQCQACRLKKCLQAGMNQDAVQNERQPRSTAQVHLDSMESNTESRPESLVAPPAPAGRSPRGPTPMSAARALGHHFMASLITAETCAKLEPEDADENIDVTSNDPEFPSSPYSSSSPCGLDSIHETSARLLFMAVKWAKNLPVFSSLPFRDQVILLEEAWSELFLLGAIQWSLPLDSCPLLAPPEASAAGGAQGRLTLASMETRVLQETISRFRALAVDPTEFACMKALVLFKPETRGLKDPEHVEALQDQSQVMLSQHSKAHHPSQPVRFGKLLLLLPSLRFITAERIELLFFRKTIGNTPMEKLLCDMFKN
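Test system – NR2E3–RetCOR corepressor complex · Quantity – NR2E3 fusion 1.35 nM · Buffer or medium – Tris pH 7.5 · Incubation – Compound–protein incubation for 5 h at 4 °C · Technique – TR-FRET, Eu(K)-anti-GST donor, streptavidin-D2 acceptor, ex 340, em 617/671 nm · Evaluation – percent inhibition of 671/617 nm emission ratio versus biotin and DMSO controls · Plate – 1536-well format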
Myeloid diff MLP: induction of myeloid progenitor differentiation, primary screen, cell-based, flow cytometry, MLPCN library. ER-HoxA9 myeloid progenitors, lysozyme-GFP differentiation. calls only at 10 µM. actives 1% (n = 360,000);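 active = normalized GFP-positive differentiation at or above the plate's own cutoff, the solvent-only control mean plus 3 SD; inconclusive = no clear call, values can overlap the other calls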;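 also: cells exposed to compound for four days before flow analysis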
NR2E3 ag-2: NR2E3 agonists in two-hybrid cells, primary screen, cell-based, luminescence, CHO-S, Gal4-NCOR/VP16-NR2E3. actives 0.35% (n = 360,000). Photoreceptor-specific nuclear receptor (Homo sapiens), Q9Y5X4. luciferase. AID 602229, 2012. inhibition of corepressor binding, % at 3.98 µM;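 active = inhibition above the mean of all tested compounds plus 3 SD, cut at about 70% in these data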;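 also: 0% = DMSO with NR2E3 transfected cells and 100% = cells lacking NR2E3 construct; higher means lower luciferase signal from less NR2E3 corepressor binding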
GAA850 FXN act: FXN promoter activators, primary screen, cell-based, luciferase luminescence, HEK293 lucGAA850 | activation, % at 6 µM | HEK293 lucGAA850 FXN promoter luciferase reporter, 24 h; percent of 10 µM SAHA response | actives 0.56% (n = 360,000);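 active = activation above the average of all compounds screened plus 3 SD, cutoff fixed separately per campaign, cut at about 7.5% in these data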;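 also: 0% = DMSO wells and 100% = 10 µM SAHA wells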
T cell modulator: modulators of CD8 T cell-vesicle binding, primary screen, mouse 2C CD8+ T cells, flow cytometry. actives 0.068% (n = 330,000). response (vesicle binding), % at 7 µM. 2C CD8+ T cell-vesicle binding; active compounds read low. AID 2052, 2009;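 active = response, share of CD8 T cells binding vesicles, and their 90th percentile fluorescence all below set limits, cut at about 80% in these data, passing the limit was not always enough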;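 also: values below 100% mean blocked vesicle binding to the CD8+ T cells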
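incubation = binding step 1.5 h, 37 °C, antibody labelling 20 min, ice | test system = 2C mouse CD8+ T cells | read-out basis = percent CD8+ FL2 mean versus row control | controls = Peptide-free naked vesicles (low) and QL9 vesicles with 0.7% DMSO vehicle (high) | detection = flow cytometry of vesicle-bound cells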
NR2E3 ag confirm: NR2E3 agonist confirmation in cells, cell-based, luminescence, CHO-S two-hybrid | CHO-S mammalian two-hybrid NR2E3-NCOR, luciferase luminescence | inhibition, % at 3.98 µM | shares compounds with NR2E3 ag-2 | actives 51% (n = 2,300);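 active = average inhibition above a cutoff equal to the mean inhibition of all tested compounds plus one SD, cut at about 70% in these data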;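 also: 0% = DMSO in NR2E3 cells and 100% = DMSO in cells lacking NR2E3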
VP16 counter: GAL4-VP16 reporter modulators, confirmation, counter-screen for NR2E3 agonist project, cell-based, luminescence, CHO-S, high throughput; shares compounds with NR2E3 ag-2; CHO-S GAL4-VP16 luciferase reporter; inhibition, % at 3.98 µM; actives 29% (n = 2,300);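 active = mean inhibition above a cutoff equal to the average over all tested compounds plus one standard deviation, cut at about 70% in these data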;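 also: luciferase from a UAS reporter driven by GAL4-VP16 transactivation; 0% = DMSO with VP16-transfected cells and 100% = DMSO with cells lacking VP16; higher means less reporter light so more repression of VP16 activity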
Numbers without * were called inactive; i = inactive; ? = inconclusive; / = no result given; + = active, no number. Sampled rows, rich in hits. Any-hit rate of the full collection: about 2%.

SMILES	NR2E3 ag-1	Myeloid diff MLP	NR2E3 ag-2	GAA850 FXN act	T cell modulator	NR2E3 ag confirm	VP16 counter
Oc1cc(O)cc(/C=C/c2ccc(O)c(O)c2)c1	-1.2	i	-114.1	-1.1	447.4	/	/
CC1=Nc2ccccc2/C1=C/c1nc(-c2ccc(C)s2)oc1O	-2.5	i	-27.5	0.7	441.8	/	/
CCC(=O)Nc1c(C#N)c2nc3ccccc3nc2n1-c1ccc(C)cc1	/	i	-24.6	0.6	/	/	/
COc1cc2c(cc1OC)C(c1ccccc1)N(Cc1ccc(S(=O)(=O)NC(=O)c3ccco3)cc1)CC2 (configuration not stated)	/	i	-18.4	/	/	/	/
Cc1ccc(C(=O)NCCCN2CCOCC2)c(Cl)c1	0.3	i	-26.9	2.7	i	/	/
O=C(c1cc(COc2ccc(F)cc2Cl)on1)N1CCN(C2CCCC2)CC1	-3.4	i	9.0	-1.0	393.2	/	/
Nc1ncnc2c1ncn2[C@@H]1O[C@H](C(=O)N2CCN(c3ccc(Cl)cn3)CC2)[C@@H](O)[C@H]1O	/	i	12.6	/	/	/	/
CCOc1ccc(Nc2cc(C)nc(-n3nc(C)cc3C)n2)cc1	-2.4	/	83.6*	6.3	253.3	28.4	32.0
O=c1c2c([nH]n1-c1ccccc1)C[C@@H](C1CCCCC1)O[C@H]2c1ccc(F)cc1	/	i	57.0	/	/	10.0	-17.5
COc1ccc2c(CN3CCN(Cc4ccccc4)CC3)cc(=O)oc2c1	/	i	-7.1	1.0	/	/	/
CCc1ccc(CN(C)C(=O)c2cc(COc3cccc4cnccc34)on2)cc1	3.6	?	107.8*	-3.5	147.7	98.3*	89.0*
Nc1nc2cc(Cl)ccc2cc1C(=O)NCCCc1ccccc1	/	i	82.3*	/	/	86.6*	78.0*
C=C1CCN([C@@H](CC(C)C)C(=O)NCc2ccco2)S(=O)(=O)c2ccccc21	1.4	i	-1.1	2.9	245.0	/	/
Cc1ccc(NC(=S)Nc2cccc(-c3n[nH]c(=S)o3)c2)cc1	9.9	i	-34.4	0.3	395.4	/	/
CN(CC(=O)NCc1ccco1)CC(=O)Nc1cc(S(C)(=O)=O)ccc1Cl	/	i	0.0	-0.2	/	/	/
N#CCc1ccc(NC(=O)/C=C/c2ccc([N+](=O)[O-])o2)cc1	/	/	49.8	-16.0	/	61.0	30.6
Clc1c(Cl)c(Cl)c2n[nH]nc2c1Cl	-4.1	i	64.0	0.5	550.0	96.4*	80.9*
O=C(c1cc(COc2ccc(F)cc2Cl)on1)N1CCN(C2CCCCC2)C(=O)C1	-1.3	i	57.4	1.5	251.9	15.5	24.3
COc1ccc(CCNC(=O)c2cc3ccc(Cl)cc3nc2N)cc1	/	i	89.9*	/	/	90.1*	77.5*
CC(=O)c1c(C)nc(-c2ccccc2)nc1N	0.6	i	-25.6	1.9	260.9	/	/
CCC1CCCCN1C(=O)c1cc(COc2ccc(-n3cncn3)cc2)on1 (configuration not stated)	0.6	i	60.3	-0.2	476.9	47.0	60.3
COc1ccc(OC)c(NC(=O)CN(c2ccc(C)cc2)S(=O)(=O)c2c(C)noc2C)c1	-0.2	i	-18.3	-1.9	257.5	/	/
O=C1NC(=O)C2(CCCC2)N1	/	i	11.4	-0.7	/	/	/
CCCCCCCCCCCCCCCCCCNc1ccn(C2OC(COP(=O)(O)OCC3OC(n4cc(F)c(=O)[nH]c4=O)CC3O)C(O)C2O)c(=O)n1 (configuration not stated)	/	?	27.1	-8.6	/	/	/
Cc1ccc(-n2nnnc2SCn2nnc3ccccc3c2=O)c(C)c1	0.0	i	92.1*	-2.3	187.4	88.7*	72.2*
SMILES	NR2E3 ag-1	Myeloid diff MLP	NR2E3 ag-2	GAA850 FXN act	T cell modulator	NR2E3 ag confirm	VP16 counter
Cn1nc(CC(=O)NCc2ccc(C(F)(F)F)cc2)c2ccccc2c1=O	2.9	i	67.4	-0.7	417.3	91.3*	78.8*
CC(C)CNC(=O)C1(N2C(=O)c3ccccc3C2=O)CCCC1	/	i	50.9	1.4	/	-11.0	1.7
COCC1CCCN(C(=O)c2cc(COc3ccc4ncccc4c3)on2)C1 (configuration not stated)	1.6	i	105.1*	-3.9	162.0	94.5*	87.0*
O=C(CNc1cccc(S(=O)(=O)N2CCOCC2)c1)Nc1ccc(C(F)(F)F)cc1	-2.2	i	49.7	-1.5	192.3	10.5	25.2
Cn1c(NCCN2CCCC2)nc2cc(-c3ccsc3)sc2c1=O	/	?	-8.8	3.5	/	/	/
CCN(CC)S(=O)(=O)c1cc(NC(=O)CNc2cccc(S(=O)(=O)N3CCCC3)c2)ccc1C	1.8	i	69.8	-6.0	116.0	61.1	52.6
CC(OCC(O)CN1CCN(S(=O)(=O)c2ccc(Cl)cc2)CC1)c1ccc(Cl)cc1 (configuration not stated)	/	i	50.7	-2.2	/	59.0	44.7
Cc1ccc(C2C(C#N)=C(N)Oc3n[nH]c(C)c32)cc1 (configuration not stated)	-3.0	i	-0.7	-1.8	798.2	/	/
Cc1cc(C)n2nc(C)c(Br)c2n1	-1.8	i	-39.1	2.6	258.8	/	/
O=C(C1CCC(CNS(=O)(=O)c2cccc3nsnc23)CC1)N1CC=C(c2ccccc2)CC1 (configuration not stated)	1.6	i	50.2	-1.2	282.7	87.8*	56.4
CC[C@@H](C(=O)[C@@H](C)[C@@H](O)[C@H](C)CCc1ccc(C)c(O)c1C(=O)O)[C@H]1O[C@](CC)([C@H]2CC[C@](O)(CC)[C@H](C)O2)C[C@@H]1C	1.5	?	103.5*	-9.1	118.5	97.7*	90.7*
Cc1cccc(NC(=S)N=Nc2c(O)[nH]c3ccccc23)c1	-5.5	i	66.7	-1.5	476.5	12.6	-11.1
O=[N+]([O-])c1ccc2c(c1)ncn2CCc1ccccc1	/	i	76.1*	2.0	767.4	-7.5	-11.0
Cc1cc(Br)ccc1NC(=O)CN(C)C(=O)C1CCN(c2ncnc3sc(C)c(C)c23)CC1	/	i	62.3	-1.0	/	26.0	41.3
COc1ccc(CCN2C(=O)CSC2=Nc2ccc(C(C)C)cc2)cc1OC	1.6	+	49.5	-2.3	96.6	83.0*	74.7*
CCCCNC(=O)c1nc(-c2ccccc2)oc1-c1ccc(Cl)cc1	/	i	/	/	/	/	/
COCCCn1cnnc1SC(C)C(=O)Nc1ccc(S(=O)(=O)N2CCOCC2)cc1 (configuration not stated)	/	i	-29.7	1.3	313.9	/	/
COc1ccc(C(=O)CC(CC(=O)c2ccc(OC)cc2)C(=O)O)cc1	-1.2	i	0.1	-0.2	196.4	/	/

Screens: PubChem BioAssay, several laboratories
